The values that follow come from ChEMBL document CHEMBL1212828, “Synthesis and biological evaluation of novel pyrazole compounds” (Bioorg Med Chem, 2010).

Each structure is given as a SMILES string. pIC50: −log10 of the molar value. Bounds are passed on as bounds.

Series [1] deals with T1, Prostaglandin G/H synthase 1 (Ovis aries) (UniProt P05979).
T1 sequence (whole entry): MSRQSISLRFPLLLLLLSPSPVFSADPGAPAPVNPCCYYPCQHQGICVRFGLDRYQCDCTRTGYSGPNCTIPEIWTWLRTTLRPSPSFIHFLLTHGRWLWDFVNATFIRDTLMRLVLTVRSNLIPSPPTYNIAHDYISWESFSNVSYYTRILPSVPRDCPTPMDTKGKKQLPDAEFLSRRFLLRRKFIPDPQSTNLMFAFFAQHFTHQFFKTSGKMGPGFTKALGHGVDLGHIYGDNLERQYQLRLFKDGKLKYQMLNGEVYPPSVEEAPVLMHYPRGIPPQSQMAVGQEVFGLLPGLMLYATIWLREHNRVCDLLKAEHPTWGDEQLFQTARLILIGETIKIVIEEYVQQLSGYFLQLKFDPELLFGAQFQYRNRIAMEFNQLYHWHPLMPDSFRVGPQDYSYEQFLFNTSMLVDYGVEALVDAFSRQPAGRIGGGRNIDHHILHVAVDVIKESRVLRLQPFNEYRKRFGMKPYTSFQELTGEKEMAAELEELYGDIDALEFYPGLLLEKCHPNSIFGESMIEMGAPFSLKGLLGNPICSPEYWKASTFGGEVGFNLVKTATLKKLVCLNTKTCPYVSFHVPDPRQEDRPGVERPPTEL
In words: Inhibition of ovine COX1 at 100 uM. In short, it runs like this:
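Screening kit with ovine COX-1 and human recombinant COX-2, run per manufacturer's protocol; percent inhibition of prostaglandin production measured for each isoform.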

Series [2] concerns Rattus norvegicus. In words: Antiinflammatory activity in Wistar albino rat assessed as inhibition of turpentine oil-induced granuloma at 20 mg/kg, po qd for 7 days post turpentine oil challenge measured on day 8. Format: functional. The method, boiled down:
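In ether-anaesthetized male Wistar rats (five per group) a dorsal subcutaneous pouch is formed with 2 mL air, then 0.5 mL turpentine oil is injected. Oral dosing at 20 mg/kg starts 1 h before turpentine and continues 7 days. On day 8 the exudate is drawn by syringe and its volume recorded; % inhibition = (Vcontrol − Vtreated)/Vcontrol × 100.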

The subject of series [3] is THP-1. The experiment in a line: Antiinflammatory activity in human THP1 cells assessed as reduction in LPS and IFN-gamma-induced MCP level after 24 hrs. Format: functional, cell-based. The method, boiled down:
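THP-1 cells (5 × 10^5 cells/mL, DMEM-F12 with 5% FBS) pretreated 15 min with compound or DMSO vehicle, then stimulated with 0.5 µg/mL LPS plus 150 U/mL IFN-γ. After 24 h, MCP-1 in cell-free medium measured by ELISA. IC50 estimated from concentration–response; randomized block ANOVA.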

Series [4] deals with THP-1. In words: Neuroprotective activity against LPS and IFN-gamma-stimulated neurotoxin production in human THP1 cell assessed as inhibition of THP1 cell secretion-induced toxicity to human SH-SY5Y cells after 72 hrs by MTT assay. The settings on record: for pIC50: THP-1, 72 h. Format: functional, cell-based. The method, boiled down:
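THP-1 cells pretreated 15 min with compound, then stimulated with LPS (0.5 µg/mL) plus IFN-γ (150 U/mL) for 24 h. Cell-free supernatant transferred to SH-SY5Y cells plated 24 h earlier (2 × 10^5 cells/mL). After 72 h, SH-SY5Y viability read by MTT (0.5 mg/mL, 1 h, 37 °C, OD570) or by LDH release (OD490, relative to Triton X-100 lysis). IC50 estimated.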

In series [5] the test system is Rattus norvegicus. The experiment in a line: Antiinflammatory activity in Wistar albino rat assessed as inhibition of formalin-induced paw edema at 20 mg/kg, po administered 1 hr prior to formalin challenge measured after 1 hr relative to control. Format: functional. In short, it runs like this:
(§1)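 Male Wistar rats, 180–200 g, groups of five; single oral dose 1 h before 2% formalin (0.1 mL) into subplantar left hind paw under light ether anaesthesia. Paw volume read by water plethysmometer at baseline and 1, 2, 3, 4 h; % inhibition = control (Vt−Vo) minus treated (Vt−Vo), over control, ×100. Means ± SEM; ANOVA with Student–Newman–Keuls.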

Series [6] deals with Rattus norvegicus. In words: Antiinflammatory activity in Wistar albino rat assessed as inhibition of formalin-induced paw edema at 20 mg/kg, po administered 1 hr prior to formalin challenge measured after 2 hrs relative to control. Format: functional. In short, it runs like this:
as §1

The subject of series [7] is Rattus norvegicus. The experiment in a line: Antiinflammatory activity in Wistar albino rat assessed as inhibition of formalin-induced paw edema at 20 mg/kg, po administered 1 hr prior to formalin challenge measured after 3 hrs relative to control. Format: functional. In short, it runs like this: as §1
Series [8] concerns Rattus norvegicus. The experiment in a line: Antiinflammatory activity in Wistar albino rat assessed as inhibition of formalin-induced paw edema at 20 mg/kg, po administered 1 hr prior to formalin challenge measured after 4 hrs relative to control. Format: functional. In short, it runs like this: as §1
Series [9] concerns Rattus norvegicus. In words: Antiinflammatory activity in Wistar albino rat sub-acute inflammatory model assessed as inhibition of formalin-induced paw edema at 20 mg/kg, po administered 1 hr prior to formalin challenge measured on day 1 relative to control. Format: functional. In short, it runs like this: (§2)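 Male Wistar rats, 180–200 g, five per group, dosed orally 20 mg/kg daily for 7 consecutive days. Formalin (2%, 0.1 mL) injected subplantar into left hind paw under light ether 1 h after dosing, repeated on day 3. Paw volume measured plethysmographically on days 1 and 8; inhibition expressed relative to untreated controls.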

The test system of series [10] is Rattus norvegicus. In words: Antiinflammatory activity in Wistar albino rat sub-acute inflammatory model assessed as inhibition of formalin-induced paw edema at 20 mg/kg, po administered 1 hr prior to formalin challenge measured on day 8 relative to control. Format: functional. The method, boiled down:
as §2

For series [11], the system named is Rattus norvegicus. In words: Antiinflammatory activity in po dosed Wistar albino rat assessed as inhibition of formalin-induced paw edema after 3 hrs relative to control. Format: functional.
Series [12] relates to Rattus norvegicus. The experiment in a line: Toxicity in Wistar albino rat assessed as ulcerogenic activity at 300 mg/kg, po qd for 3 days. Format: organism-based. More on the design: dose 300 mg/kg, route oral. The settings on record: in vivo, 72 h. In short, it runs like this:
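Rats in groups of five, fasted 12 h with water ad libitum; oral dosing in two equal portions at 0 and 12 h for three days, 300 mg/kg per day; control given 1% gum acacia. Killed 6 h after last dose; stomach opened along greater curvature, saline-washed, inspected under 3× lens for hyperemia, hemorrhage, erosion or ulcer.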

A short description of series [13]: Acute toxicity in Wistar albino rat after 24 hrs. Format: organism-based. The settings on record: in vivo, read-out: ALD50. In short, it runs like this: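 Male Wistar albino rats (180–200 g), fasted 24 h, groups of five; compound given orally in graded doses of 0.1–3.0 g/kg. Mortality recorded at each dose after 24 h to estimate approximate acute lethal dose (ALD50).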

As for `CC(NC(=O)C(=O)Nc1c(C#N)cnn1-c1ccccc1)c1ccccc1` (configuration not stated), the inhibition in [1] worked out at 24.5%. Besides, the inhibition in vivo at 20 mg/kg in the series on Rattus norvegicus [2] amounted to 51%; in the series with Rattus norvegicus [5], 50%; with Rattus norvegicus [6], 27%; with Rattus norvegicus [7] it was 46%; in the series on Rattus norvegicus [8] it was 50%; in the series on Rattus norvegicus [9], 39%. Further, the inhibition in vivo at 20 mg/kg in the series on Rattus norvegicus [10] is 38%. For the same molecule, the negative-log IC50 (pIC50) is 3.82 with THP-1 [3] (Homo sapiens, THP-1, 24 h, read-out: IC50) and 5.22 in the series on THP-1 [4]. Besides, the ED50 in the series with Rattus norvegicus [11] came to 19.6 mg/kg. Also, the Activity in the series on Rattus norvegicus [12] was determined as 10%. For the same molecule, in series [13], the LD50 at 24 h is greater than 300 mg/kg.

`N#Cc1cnn(-c2ccccc2)c1NC(=O)C(=O)Nc1c(C#N)cnn1-c1ccccc1`: in series [1], the inhibition was found to be 11.2%. For the same molecule, the inhibition in vivo at 20 mg/kg worked out at 48% in the series with Rattus norvegicus [2]; 44% in the series with Rattus norvegicus [5]; 41% in the series with Rattus norvegicus [6]; 50% with Rattus norvegicus [7]; 58% with Rattus norvegicus [8]; 43% with Rattus norvegicus [9]. In addition, the inhibition in vivo at 20 mg/kg in the series on Rattus norvegicus [10] is 44%. Also, the half-maximal inhibitory concentration (IC50) with THP-1 [3] was found to be 250 µM. The Activity result in the series on THP-1 [4] is “Dose-dependent effect”; in the series with Rattus norvegicus [12] it was 0%. The negative logarithm of the IC50 (pIC50) with THP-1 [4] is 5.00. Also, in the series with Rattus norvegicus [11], the median effective dose (ED50) is 17.5 mg/kg. Further, the LD50 at 24 h in series [13] is greater than 300 mg/kg.
